From ChEMBL document CHEMBL1158703, “Psychopharmacological profile of the alkaloid psychollatine as a 5HT2A/C serotonin modulator” (2005) come the findings set out here.

Test [1] deals with Mus musculus. Briefly: Antidepressant activity in CF1 mouse assessed as decrease in duration of immobility at 10 mg/kg during final 4 mins of the 6 mins session by forced swimming test. Format: functional, organism-based. The arrangement: dose 10 mg/kg. The essentials: (§1)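 Male adult CF1 mice given i.p. doses in saline (pH 7.0), N = 10. Each mouse swam 6 min in a 30 cm-diameter cylinder holding 20 cm of water at 25 ± 1 °C. Immobility was timed over the last 4 min. Values are mean ± SEM, analysed by ANOVA against saline.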

Test [2] concerns Mus musculus. The experiment in a line: Anxiolytic activity against CF1 mouse assessed as increase in time spent in light compartment at 7.5 mg/kg in presence of ritanserin for 5 mins. Also noted: dose 7.5 mg/kg. Format: functional, organism-based. The essentials: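 Male CF1 mice received ritanserin 2 mg/kg i.p. (in 10% DMSO) 30 min before the test drug at 7.5 mg/kg i.p. The light/dark test followed 30 min later, scoring latency to first entry and time in the light compartment. Values are mean ± SEM (N = 8-10), analysed by one-way ANOVA/SNK.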

For test [3], the system named is Mus musculus. Briefly: […] of CF1 mouse assessed as reduction in step down latency at 0.85 mg/kg by passive avoidance test. The format is functional.
Test [4] deals with Mus musculus. The experiment in a line: Antidepressant activity in CF1 mouse assessed as decrease in duration of immobility at 30 mg/kg during final 4 mins of the 6 mins session by forced swimming test. The format is functional, organism-based. Also noted: dose 30 mg/kg. The procedure, abridged:
as §1

In test [5] the test system is Mus musculus. Briefly: Anxiolytic activity against CF1 mouse assessed as increase in number of rearings at 7.5 mg/kg after 30 mins by hole-board assay. Format: functional, organism-based. The arrangement: dose 7.5 mg/kg. The procedure, abridged:
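Hole-board set 15 cm high and divided into 16 squares, with photocells counting head-dips. Male CF1 mice were dosed i.p. and placed centrally 30 min later under dim light. Over 5 min, head-dips, rearings and squares crossed were counted. Values are mean ± SEM (N = 15), analysed by one-way ANOVA then SNK.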

Test [6] relates to Mus musculus. Briefly: […] of CF1 mouse assessed as reduction in step down latency at 3 mg/kg by passive avoidance test. The format is functional.
Test [7] relates to Mus musculus. Briefly: Anxiolytic activity against CF1 mouse assessed as suppression of oxotremorine-treated tremors at 7.5 mg/kg. Format: functional, organism-based. Also noted: dose 7.5 mg/kg. The essentials: (§2)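 Male CF1 mice were given the test drug i.p. in saline 30 min before oxotremorine 0.5 mg/kg. Each mouse was then placed alone in an acrylic cage for observation of tremor. Values are median (interquartile range), analysed by Kruskal–Wallis then Mann–Whitney U against saline + oxotremorine.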

Test [8] deals with Mus musculus. Briefly: […] of CF1 mouse assessed as reduction in step down latency at 10 mg/kg by passive avoidance test. Format: functional.
Test [9] relates to Mus musculus. The experiment in a line: Anxiolytic activity against CF1 mouse assessed as suppression of oxotremorine-treated tremors at 3 mg/kg. Format: functional, organism-based. Also noted: dose 3 mg/kg. The procedure, abridged:
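Mice received treatment i.p. 30 min before oxotremorine 0.5 mg/kg in saline. Each mouse was then placed alone in a transparent cage immediately after injection and tremor was scored. Data given as median (interquartile range); Kruskal–Wallis then Mann–Whitney U against saline + oxotremorine.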

Test [10] deals with Mus musculus. Briefly: Effect on locomotory activity in CF1 mouse assessed as change in spontaneous activity at 3 to 30 mg/kg. Format: functional, organism-based. The essentials:
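Mice were habituated singly for 10 min in photocell activity cages and then dosed i.p. Diazepam was given in 10% propylene glycol. After 30 min, crossings were recorded for 15 min. n = 10–16, ANOVA then SNK.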

Test [11] deals with Mus musculus. The experiment in a line: Anxiolytic activity against CF1 mouse assessed as suppression of oxotremorine-treated tremors at 30 mg/kg. The format is functional, organism-based. The arrangement: dose 30 mg/kg. The procedure, abridged:
as §2

Test [12] deals with Mus musculus. The experiment in a line: Anxiolytic activity against CF1 mouse assessed as increase in number of rearings at 7.5 mg/kg after 30 mins in presence of ritanserin by hole-board assay. The format is functional, organism-based. The arrangement: dose 7.5 mg/kg. The essentials:
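Male CF1 mice received ritanserin 2 mg/kg i.p. in 10% DMSO 30 min before the test drug at 7.5 mg/kg i.p. The 5 min hole-board session began 30 min later, counting head-dips, crossings and rearings. Values are mean ± SEM (N = 8-14), analysed by ANOVA/SNK.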

The subject of test [13] is Mus musculus. Briefly: […] of CF1 mouse assessed as reduction in step down latency at 30 mg/kg by passive avoidance test. The format is functional.

Activity calls are given as the source filed them. No cut-off for these calls is given here.

For `COC(=O)C1=CO[C@@H](O[C@H]2O[C@H](CO)[C@@H](O)[C@H](O)[C@H]2O)[C@@H]2C([C@@H]3NCCc4c3[nH]c3ccccc43)=CC[C@H]12` [PSYCHOLLATINE], the result with Mus musculus [1], with Mus musculus [2], in the test on Mus musculus [4], in the test with Mus musculus [10] and in the test on Mus musculus [12] was inactive. Moreover, the Activity with Mus musculus [3] turned out to be 8.3 s; in the test with Mus musculus [6], 11.8 s; in the test with Mus musculus [8], 11.55 s; with Mus musculus [13], 12.8 s. Moreover, the outcome in the test on Mus musculus [5], with Mus musculus [7], in the test on Mus musculus [9] and in the test with Mus musculus [11] was Active.
